Screening results deposited in PubChem by several laboratories.
NR2E3 ag-1: agonists of human NR2E3 nuclear receptor; CHO-S Gal4-NCOR/VP16-NR2E3 two-hybrid, luciferase; inhibition of corepressor binding, % at 3.98 µM; AID 602229; Q9Y5X4; 360,000 tested, 0.35% active;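 active = inhibition above the mean of all tested compounds plus 3 SD, cut at about 70% in these data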;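 also: 0% = DMSO with NR2E3 transfected cells and 100% = cells lacking NR2E3 construct; higher means lower luciferase signal from less NR2E3 corepressor binding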
Target sequence (Q9Y5X4 whole entry, looked up, the tested form may be a part): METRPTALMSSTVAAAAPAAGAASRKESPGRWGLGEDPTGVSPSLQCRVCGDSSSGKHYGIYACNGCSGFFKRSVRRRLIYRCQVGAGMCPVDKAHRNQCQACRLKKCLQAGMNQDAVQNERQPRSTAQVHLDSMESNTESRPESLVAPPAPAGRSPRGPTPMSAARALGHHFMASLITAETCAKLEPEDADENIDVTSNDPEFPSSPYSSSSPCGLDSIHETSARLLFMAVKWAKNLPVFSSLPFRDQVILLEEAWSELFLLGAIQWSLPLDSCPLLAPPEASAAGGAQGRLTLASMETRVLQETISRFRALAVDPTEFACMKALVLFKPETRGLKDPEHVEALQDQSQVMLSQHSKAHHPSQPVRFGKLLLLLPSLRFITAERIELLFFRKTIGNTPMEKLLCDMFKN
NR2E3 ag-2: agonists of human nuclear receptor NR2E3 | GST-NR2E3/biotin-RetCOR TR-FRET, 1536-well | 320,000 tested, 0.12% active | AID 2300 | inhibition of corepressor binding, % at 4.78 µM;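 active = percent inhibition above the cutoff of mean plus 3 SD of all tested compounds, set per screening campaign, cut at about 20% in these data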;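 also: 0% = DMSO wells and 100% = biotin wells as full block of FRET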
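Assay system: NR2E3–RetCOR corepressor complex. Quantity: 1.35 nM GST-NR2E3. Buffer or medium: pH 7.5 Tris-based buffer. Reagent: biotinylated RetCOR corepressor at 7 nM final. Schedule: 5 h at 4 °C. Detection: TR-FRET, emission read at 617 and 671 nm. Replicates: one well per compound, singlicate testing.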
697 NFkB inh: lowers PMA/ionomycin-induced NF-kB signal in 697 B cells; 697 B-cell NF-kB luciferase reporter, 16 h; inhibition, % at 4 µM; 330,000 tested, 0.33% active; in the data active = inhibition above about 35%
GalR3 antagonist: human GalR3 antagonism. O60755. HEK293 GalR3-CNG cAMP membrane potential fluorescence; galR3 body fused to GalR1 C-terminus. inhibition, % at 3 µM. 360,000 tested, 0.44% active. AID 651719;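 active = inhibition above the screen-wide average plus 3 SD, cut at about 13% in these data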;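 also: forskolin and galanin both at EC90 stimulate the cells; cAMP rise reported by CNG channel membrane potential dye signal; 0% = forskolin plus galanin with DMSO and 100% = forskolin alone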
Target sequence (O60755 1-299 limits assumed): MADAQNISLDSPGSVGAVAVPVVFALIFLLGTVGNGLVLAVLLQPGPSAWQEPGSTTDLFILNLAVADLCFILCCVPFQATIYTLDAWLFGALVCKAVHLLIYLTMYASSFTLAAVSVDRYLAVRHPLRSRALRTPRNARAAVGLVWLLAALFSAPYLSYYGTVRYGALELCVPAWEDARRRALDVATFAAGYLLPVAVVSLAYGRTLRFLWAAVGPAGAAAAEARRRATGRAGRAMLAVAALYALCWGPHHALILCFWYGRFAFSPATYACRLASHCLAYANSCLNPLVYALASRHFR
Jurkat NFkB inh: lowers PMA/ionomycin-induced NF-kB signal in Jurkat cells; PMA/ionomycin-induced NF-kB luciferase reporter, luminescence; 330,000 tested, 0.53% active; inhibition, % at 4 µM; AID 435003; in the data active = inhibition above about 50%
JMJD2C inh: human JMJD2C demethylase inhibition; Q9H3R0; GST-JMJD2C(1-420) H3K9me3 demethylation, DELFIA europium; inhibition, % at 2.35 µM; 330,000 tested, 0.069% active; AID 2099;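 active = more than half of a compound's replicate wells show inhibition beyond 50%, single wells judged on their own value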;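 also: signal counts dimethyl H3K9 product captured on neutravidin plate; 0% = median of DMSO wells and 100% = 0.3 times that DMSO median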
Jurkat NFkB conf: lowers PMA/ionomycin-induced NF-kB signal in Jurkat cells; shares compounds with Jurkat NFkB inh; Jurkat NF-kB luciferase, 16 h; inhibition, % at 4 µM; 2,700 tested, 27% active; AID 435020;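 active = inhibition reaching about 45% at 4 µM in either replicate, limit read from the data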;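 also: plate controls were PMA/ionomycin stimulated DMSO wells for no effect and unstimulated DMSO wells for full effect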
697 NFkB conf: inhibitors of the PMA/ionomycin-induced NF-kB reporter in 697 B cells, retest | shares compounds with 697 NFkB inh | 2,000 tested, 35% active | inhibition, % at 4 µM | 697 B-cell NF-kB luciferase, 16 h; in the data active = inhibition mostly above about 28%, no sharp cut-off; inactive = mostly below about 22%
* = called active by the depositor; i = inactive; . = no result given. Only some compounds are listed: those with a hit (about 1.5% of all), similar ones and a draw of the others.

SMILES | NR2E3 ag-1 | NR2E3 ag-2 | 697 NFkB inh | GalR3 antagonist | Jurkat NFkB inh | JMJD2C inh | Jurkat NFkB conf | 697 NFkB conf
Cn1nc(CC(=O)Nc2ccc3c(c2)CCC3)c2ccccc2c1=O | 26 | . | 41* | -4 | 59* | -11 | 68* | 47*
O=C(CCCCCCC(=O)Nc1ccccc1)NO | -3 | 1 | i | -3 | 24 | -7 | . | -336
COc1ccccc1-c1nc(-c2cccc(C)c2)no1 | -132 | 2 | -284 | 1 | -212 | -9 | -178 | -258
CC(C)n1nccc1NC(=O)Nc1ccccc1 | -1 | 5 | 9 | -9 | -1 | -3 | . | .
Cc1ccc(Cc2c(-c3ccccc3)nc3c(Cl)cc(C(F)(F)F)cn23)cc1 | 12 | . | . | -5 | . | . | . | .
CC(=O)Nc1ccc2oc(-c3ccccc3)nc2c1 | -139 | 8 | -132 | -7 | -116 | 2 | . | .
O=[N+]([O-])c1cc(-c2nnc(N3CCOCC3)c3ccccc23)ccc1N1CCOCC1 | -4 | 2 | 6 | -5 | -25 | -5 | . | .
O=C(c1ccccc1F)N1CCOCC1 | 3 | 0 | -6 | -4 | 19 | 2 | . | .
COC(=O)c1ccc(-n2nnnc2SCC(=O)Nc2cc(OC)ccc2OC)cc1 | 19 | 0 | -15 | -6 | 18 | -7 | . | .
COc1cc(/C=C/c2ccc3cccc(O)c3n2)cc(Cl)c1OC | -171 | 1 | -324 | -6 | 31 | 2 | . | -249
O=C(Nc1nc2cc3c(cc2s1)OCCO3)c1cccs1 | -154 | 4 | -474 | 1 | -183 | 3 | -80 | -428
O=C(C1CCN(S(=O)(=O)c2ccccc2)CC1)N1CCCCCC1 | -13 | . | 17 | -4 | -15 | -3 | . | .
CSc1nc2ncc(C(=O)O)c(N)n2n1 | -14 | 1 | 3 | 3 | -1 | -3 | . | .
CCOc1cc(/C=N/NC(=O)C(=O)NC)cc(Br)c1O | -9 | -4 | -17 | 5 | -7 | 12 | . | .
Cn1cccc1/C=C1\CCc2ccccc2C1=O | -121 | 3 | -400 | -5 | -162 | -3 | -2 | -57
COc1ccc(-c2cc(C(=O)N/N=C/c3sccc3C)c3ccccc3n2)c(OC)c1 | -7 | -1 | -275 | 4 | -23 | . | . | -21
CCOc1ccc(NC(=O)Nc2cccc(C(=O)O)c2)cc1 | -154 | 3 | 81* | -5 | 82* | 113 | 80* | 77*
COc1ccc(-c2nc(-c3ccncc3)no2)c(OC)c1 | -139 | 2 | -380 | -9 | -201 | 2 | -98 | -283
O=C(N=c1nc2ccccn2s1)c1ccccc1 | -97 | 4 | -324 | -7 | -191 | 10 | -72 | -304
O=c1[nH]c(Nc2nc3ccccc3o2)nc2c1CCCC2 | -148 | 0 | -275 | -4 | 71* | -3 | -50 | -99
CC1CCN(c2nc3ccc(C(=O)O)cc3s2)CC1 | -22 | -4 | 52* | -3 | 83* | 5 | 78* | 42*
COC(=O)c1cc(S(=O)(=O)Nc2cc(OC)cc(OC)c2)cn1C | 14 | 2 | 7 | 0 | 9 | -8 | . | .
Cc1ccc(C(=O)Nc2cccc(C(F)(F)F)c2)cc1NC(=O)c1ccno1 | 0 | 2 | 60* | -5 | 51* | 25 | 87* | 61*
Cc1ccc(-c2nc3cc(NC(=O)C(C)C)ccc3o2)cc1 | -215 | 1 | -422 | -1 | -222 | -6 | -142 | -439
COCCNC(=S)N/N=C(\C)c1ccc(-n2ccnc2)cc1 | 3 | 8 | -6 | -6 | 1 | 10 | . | .
SMILES | NR2E3 ag-1 | NR2E3 ag-2 | 697 NFkB inh | GalR3 antagonist | Jurkat NFkB inh | JMJD2C inh | Jurkat NFkB conf | 697 NFkB conf
O=C(NC(=S)Nc1ccccn1)c1ccc(-c2ccccc2)cc1 | -113 | 2 | -287 | 7 | -188 | -3 | -55 | -432
COC(=O)c1cc(OC)c(OC)cc1NC(=S)Nc1cc(Cl)ccc1OC | -5 | 3 | 5 | 0 | 13 | -3 | . | .
CC(=O)c1ccc(NC(=O)c2ccc(CNc3c(N4CCOCC4)c(=O)c3=O)cc2)cc1 | 8 | 4 | 12 | -4 | -6 | 0 | . | .
CCc1ccccc1Nc1nc(N)nc(COC(=O)c2cccn2C)n1 | -31 | 2 | -324 | -5 | -93 | -6 | . | -118
CCOc1ccc(-c2cc(C(=O)N/N=C/c3cccnc3)c3ccccc3n2)cc1 | -124 | 1 | -393 | 2 | 58* | -8 | -4 | -301
Cc1cccc(Nc2nc(-c3sc(C)nc3C)cs2)c1 | -99 | 0 | -104 | -8 | -42 | 6 | . | .
CC(=O)c1c(C)[nH]c(C(=O)NCCc2c[nH]c3ccccc23)c1C | -48 | 1 | -34 | -4 | -34 | 16 | . | .
Cc1nnc(NC(=O)CSc2nnc(CC(=O)Nc3ccccc3F)n2C)s1 | -7 | 2 | 12 | -6 | -6 | -6 | . | .
CC1(C)CCc2cc(-c3ccnc(=S)[nH]3)ccc2O1 | -58 | -1 | -266 | -2 | -158 | -24 | -16 | -175
Cn1nnc(NC(=S)NC(=O)c2cccc3ccccc23)n1 | 1 | 2 | -11 | -1 | 15 | -3 | . | .
CCCCC[C@H](C)N1C[C@@H](COCc2ccccc2)Oc2cc(N3CCC[C@@H]3COC)ccc2S1(=O)=O | -5 | . | . | -5 | . | . | . | .
Cc1ccc(S(=O)(=O)CC2CSc3nc(N)cc(=O)n32)cc1 (stereo not drawn) | -29 | -3 | -40 | 6 | 2 | 4 | . | .
COc1ccc2nc(NC(=O)c3ccco3)sc2c1 | -153 | 0 | -256 | -5 | -27 | 3 | . | -320
Cc1nn(-c2ccccc2)c(C)c1/C=N/NC(=O)c1cc(-c2cccs2)[nH]n1 | -4 | 3 | 45* | 1 | 53* | -2 | 57* | 51*
CCOc1ccc(NS(=O)(=O)c2ccc3c(c2)N(C(C)=O)CC3)cc1 | 15 | 0 | -18 | -3 | 13 | 4 | . | .
Cc1cnc(NC(=O)Nc2ccc(Cl)cc2)s1 | -74 | 3 | 65* | -11 | 81* | -1 | 24 | 49*
CC(C)(C)c1ccc(C(=O)Nc2ccccc2Cl)cc1 | -152 | 7 | -106 | -6 | -249 | 1 | -167 | .
COc1ccc(-c2nc(C#N)c(NCCCN(C)C)o2)cc1OC | -6 | 3 | -7 | 3 | -46 | 8 | . | .
COc1cc(/C=N/NC(=S)Nc2cccc(C(=O)O)c2)ccc1O | -164 | -2 | 38* | -3 | 54* | -7 | 50* | 38*
CCCc1nn2c(=O)cc(COc3ccc(NC(=O)c4ccco4)cc3)nc2s1 | -21 | -1 | -17 | -8 | 7 | 4 | . | .
O=C(c1ccc(Br)cc1)c1cc([N+](=O)[O-])ccc1N1CCCCC1 | 10 | -1 | 45* | 5 | 75* | -1 | 59* | 39*
Cc1nc(C(F)(F)F)ccc1C(=O)N1CCC(C)(C(=O)O)C1 (stereo not drawn) | 2 | . | . | 4 | . | . | . | .
